{"data": "Experimental data gathered from unrelated publications", "target": "Serine/threonine-protein kinase D3 (PRKD3, Homo sapiens, UniProt O94806)", "Residues used in one study (O94806 1-890)": "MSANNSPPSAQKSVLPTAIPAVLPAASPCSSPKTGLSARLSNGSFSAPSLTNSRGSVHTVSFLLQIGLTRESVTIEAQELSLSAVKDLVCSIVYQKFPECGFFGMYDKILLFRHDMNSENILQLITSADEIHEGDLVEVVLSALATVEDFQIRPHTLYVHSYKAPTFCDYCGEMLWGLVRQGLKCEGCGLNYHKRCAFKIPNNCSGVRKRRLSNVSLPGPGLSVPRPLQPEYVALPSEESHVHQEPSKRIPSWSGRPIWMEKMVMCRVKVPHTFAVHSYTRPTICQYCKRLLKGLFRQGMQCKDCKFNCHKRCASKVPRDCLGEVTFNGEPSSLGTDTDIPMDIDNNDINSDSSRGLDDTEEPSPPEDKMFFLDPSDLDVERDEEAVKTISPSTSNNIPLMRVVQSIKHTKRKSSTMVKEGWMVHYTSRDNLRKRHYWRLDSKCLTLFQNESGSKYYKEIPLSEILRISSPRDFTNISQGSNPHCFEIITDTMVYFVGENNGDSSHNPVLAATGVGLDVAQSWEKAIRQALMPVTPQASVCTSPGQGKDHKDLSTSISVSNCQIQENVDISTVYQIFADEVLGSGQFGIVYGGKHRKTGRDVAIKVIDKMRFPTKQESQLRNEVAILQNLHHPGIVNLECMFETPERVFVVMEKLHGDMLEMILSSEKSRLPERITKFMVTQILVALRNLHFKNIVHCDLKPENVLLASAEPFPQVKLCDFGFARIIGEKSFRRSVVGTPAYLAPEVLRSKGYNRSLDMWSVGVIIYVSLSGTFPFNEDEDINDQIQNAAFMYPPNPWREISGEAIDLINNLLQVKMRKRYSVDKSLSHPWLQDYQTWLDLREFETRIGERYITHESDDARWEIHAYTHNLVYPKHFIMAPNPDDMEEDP"}
{"SMILES": "CNc1cccc2cc(C(=O)Nc3ccc(C(=O)O)cc3)c(=O)[nH]c12", "test": "enzyme activity, inhibitor", "setting": "10 µM", "measurement": "inhibition", "value": "-1%"}
{"SMILES": "COc1cc(Nc2c(C#N)cnc3cc(OCCCN4CCN(C)CC4)c(OC)cc23)c(Cl)cc1Cl", "test": "cell-free assay", "setting": "0.5 µM", "measurement": "remaining signal", "value": "42.2%"}
{"SMILES": "CO[C@@H](C)c1c(Nc2ccc([C@@H](N(C)C(=O)C3CCS(=O)(=O)CC3)C(F)(F)F)cc2)cnc2cc(Cl)nn12", "test": "cell-free assay, competition with immobilised ligand", "setting": "1 µM", "measurement": "remaining binding", "value": "93%"}
{"SMILES": "COc1cccc2c(NCc3ccccc3)nc(-n3c(N)nc4ccccc43)nc12", "test": "target engagement in cells, inhibitor, chemoproteomics", "setting": "20 mM", "measurement": "inhibition", "value": "-8.9%"}
{"SMILES": "O=C(NCc1ncc(C(F)(F)F)cc1Cl)c1ccc2c(c1)C1(CCS(=O)(=O)CC1)[C@H](C1CC1)N2S(=O)(=O)c1ccc(F)cc1", "test": "cell-free assay, competition with immobilised ligand", "setting": "1 µM", "measurement": "remaining binding", "value": "100%"}
{"SMILES": "O=C1NC(=O)c2cc(Nc3ccc(F)cc3)c(Nc3ccc(F)cc3)cc21", "test": "cell-free assay", "setting": "0.5 µM", "measurement": "remaining signal", "value": "96.7%"}
{"SMILES": "CCCCN(CCCC)C(=O)CN1C[C@@H](c2cc(OC)c3c(c2)OCO3)[C@H](C(=O)O)[C@H]1CC(C)(C)CCC", "test": "cell-free assay, competition with immobilised ligand", "setting": "1 µM", "measurement": "remaining binding", "value": "100%"}
{"SMILES": "Cn1c2c(Cl)c(Cl)ccc2c2cc(N)[nH]c(=O)c21", "test": "thermal stability, DSF", "setting": "10 µM", "measurement": "ΔTm", "value": "1 °C"}
{"SMILES": "CC(C)(O)[C@H]1CC[C@H](Nc2ccc3ncc(-c4cccc(C(F)(F)F)c4)n3n2)CC1", "test": "enzyme activity, inhibitor", "setting": "1 µM", "measurement": "remaining activity", "value": "91.2%"}
{"SMILES": "CC(C)(C)c1nc(-c2cccc(NS(=O)(=O)c3c(F)cccc3F)c2F)c(-c2ccnc(N)n2)s1", "test": "enzyme activity, inhibitor, radiometric", "setting": "1 µM", "measurement": "remaining activity", "value": "100%"}
{"SMILES": "COCCOc1nc(-c2ccc(Cl)nc2)nc2c1CN(C(=O)c1ncn3ccccc13)CC2", "test": "cell-free assay, competition with immobilised ligand", "setting": "0.1 µM", "measurement": "remaining binding", "value": "94%"}
{"SMILES": "CC1(C)NC(=O)c2[nH]c3c(Cl)c(Cl)ccc3c2C1C#N (stereo not drawn)", "test": "thermal stability, DSF", "setting": "10 µM", "measurement": "ΔTm", "value": "0.8 °C"}
{"SMILES": "CCN1CCN(Cc2ccc(NC(=O)c3ccc(C)c(Oc4ccnc5[nH]ccc45)c3)cc2C(F)(F)F)CC1", "test": "target engagement in cells, inhibitor, chemoproteomics", "test system": "Huh-7", "setting": "1 µM", "measurement": "inhibition", "value": "-12.7%"}
{"SMILES": "Nc1ncnc2occ(-c3ccc(NC(=O)Nc4cc(C(F)(F)F)ccc4F)cc3)c12", "test": "cell-free assay, inhibitor", "setting": "20 µM", "measurement": "remaining signal", "value": "42%"}
{"SMILES": "CCOc1cc(-c2nncn2C)ccc1Nc1ncc2cc(C)nc(NCC(C)(C)C)c2n1", "test": "enzyme activity, inhibitor, FRET", "setting": "1 µM", "measurement": "inhibition", "value": "< 15%"}
